Experimental data as given in the M2OR odorant receptor database.
Substitutions are numbered along the chain they refer to.

Key:
Details in all cases: stereoisomer not certain
OR2A1 T73A R74C S168C = test system: T1, OR2A1 T73A R74C S168C
T1 sequence (whole entry): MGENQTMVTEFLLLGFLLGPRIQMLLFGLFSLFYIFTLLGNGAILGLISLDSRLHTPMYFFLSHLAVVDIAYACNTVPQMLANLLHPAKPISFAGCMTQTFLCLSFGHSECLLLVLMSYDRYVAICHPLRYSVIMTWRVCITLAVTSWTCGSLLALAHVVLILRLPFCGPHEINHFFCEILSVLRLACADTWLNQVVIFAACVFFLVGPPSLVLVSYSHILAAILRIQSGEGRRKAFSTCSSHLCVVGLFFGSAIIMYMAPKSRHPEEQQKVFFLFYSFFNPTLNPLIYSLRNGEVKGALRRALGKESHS
Outline: (§1)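 Assay methods differ from source to source, frequently being transient luciferase assays in mammalian cell lines. For each receptor–molecule pair, the label responsive (active) applies when the original authors judged the measured signal statistically different from baseline, and non-responsive (inactive) applies otherwise.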

OR2A12 (Homo sapiens) = target: T2, OR2A12 (Homo sapiens) (UniProt Q8NGT7)
T2 sequence (whole entry): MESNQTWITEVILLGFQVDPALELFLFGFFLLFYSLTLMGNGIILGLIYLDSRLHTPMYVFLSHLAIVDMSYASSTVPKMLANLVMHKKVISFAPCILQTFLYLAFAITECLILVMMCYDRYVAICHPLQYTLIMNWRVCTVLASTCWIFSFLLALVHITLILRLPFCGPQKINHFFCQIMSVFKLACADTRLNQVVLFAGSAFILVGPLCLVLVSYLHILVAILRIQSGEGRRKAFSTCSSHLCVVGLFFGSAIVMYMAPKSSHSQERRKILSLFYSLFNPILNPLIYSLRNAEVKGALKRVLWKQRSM
Outline: as §1

OR2A14 (Homo sapiens) = target: T3, OR2A14 (Homo sapiens) (UniProt Q96R47)
T3 sequence (whole entry): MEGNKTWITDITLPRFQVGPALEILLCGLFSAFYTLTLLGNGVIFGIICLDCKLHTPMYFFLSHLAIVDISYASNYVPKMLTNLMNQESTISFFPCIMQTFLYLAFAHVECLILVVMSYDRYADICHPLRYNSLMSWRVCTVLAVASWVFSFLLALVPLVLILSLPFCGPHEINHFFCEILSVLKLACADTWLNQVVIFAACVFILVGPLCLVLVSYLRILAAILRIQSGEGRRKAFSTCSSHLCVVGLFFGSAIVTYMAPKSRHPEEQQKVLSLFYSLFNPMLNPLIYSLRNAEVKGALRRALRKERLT
Outline: as §1

OR2A2 (Homo sapiens) = target: T4, OR2A2 (Homo sapiens) (UniProt Q6IF42)
T4 sequence (whole entry): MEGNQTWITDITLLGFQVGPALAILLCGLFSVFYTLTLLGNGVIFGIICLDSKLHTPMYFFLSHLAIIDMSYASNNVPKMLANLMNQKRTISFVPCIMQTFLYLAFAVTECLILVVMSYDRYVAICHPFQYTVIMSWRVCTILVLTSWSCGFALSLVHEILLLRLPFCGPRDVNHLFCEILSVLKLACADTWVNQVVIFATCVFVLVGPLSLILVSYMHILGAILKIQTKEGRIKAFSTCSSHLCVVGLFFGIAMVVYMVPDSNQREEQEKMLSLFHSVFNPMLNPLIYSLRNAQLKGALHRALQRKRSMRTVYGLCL
Outline: as §1

OR2A25 (Homo sapiens) = target: T5, OR2A25 (Homo sapiens) (UniProt A4D2G3)
T5 sequence (whole entry): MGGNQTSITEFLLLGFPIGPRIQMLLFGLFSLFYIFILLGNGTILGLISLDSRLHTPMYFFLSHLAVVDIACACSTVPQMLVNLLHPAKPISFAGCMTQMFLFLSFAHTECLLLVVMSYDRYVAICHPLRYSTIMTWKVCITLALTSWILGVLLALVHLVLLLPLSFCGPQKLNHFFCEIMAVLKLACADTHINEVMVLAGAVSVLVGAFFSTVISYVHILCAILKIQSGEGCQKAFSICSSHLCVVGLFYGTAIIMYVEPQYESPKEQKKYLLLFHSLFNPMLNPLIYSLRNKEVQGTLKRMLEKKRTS
Outline: as §1

OR2A2 = test system: T6, OR2A2
T6 sequence (whole entry): T4 sequence (whole entry) with F280L
Outline: as §1

OR2A4 (Homo sapiens) = target: T7, OR2A4 (Homo sapiens) (UniProt O95047)
T7 sequence (whole entry): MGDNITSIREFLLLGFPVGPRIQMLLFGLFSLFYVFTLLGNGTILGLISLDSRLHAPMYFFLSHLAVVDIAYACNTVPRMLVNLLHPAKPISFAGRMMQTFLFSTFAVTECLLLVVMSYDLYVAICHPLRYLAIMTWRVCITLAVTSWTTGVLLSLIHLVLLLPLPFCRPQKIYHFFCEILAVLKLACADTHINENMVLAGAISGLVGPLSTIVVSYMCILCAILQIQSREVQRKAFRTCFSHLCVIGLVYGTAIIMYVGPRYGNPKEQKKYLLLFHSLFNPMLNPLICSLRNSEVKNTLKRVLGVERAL
Outline: as §1

OR2A5 (Homo sapiens) = target: T8, OR2A5 (Homo sapiens) (UniProt Q96R48)
T8 sequence (whole entry): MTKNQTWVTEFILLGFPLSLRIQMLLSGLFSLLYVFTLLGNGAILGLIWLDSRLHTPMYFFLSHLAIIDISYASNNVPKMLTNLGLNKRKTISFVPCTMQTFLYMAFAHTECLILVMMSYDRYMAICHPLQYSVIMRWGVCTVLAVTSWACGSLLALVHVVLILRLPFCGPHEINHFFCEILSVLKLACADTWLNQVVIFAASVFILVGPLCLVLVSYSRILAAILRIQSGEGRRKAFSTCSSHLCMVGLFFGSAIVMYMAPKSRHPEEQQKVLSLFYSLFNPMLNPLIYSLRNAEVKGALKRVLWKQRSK
Outline: as §1

OR2A5 I126V A202S A255T = test system: T9, OR2A5 I126V A202S A255T
T9 sequence (whole entry): T8 sequence (whole entry) with I126V, A202S, A255T
Outline: as §1

OR2A7 (Homo sapiens) = target: T10, OR2A7 (Homo sapiens) (UniProt Q96R45)
T10 sequence (whole entry): T7 sequence (whole entry) with R9T, R238C, V250F
Outline: as §1

OR2A7 = test system: T11, OR2A7
T11 sequence (whole entry): T7 sequence (whole entry) with R238C, V250F
Outline: as §1

OR2AE1 (Homo sapiens) = target: T12, OR2AE1 (Homo sapiens) (UniProt Q8NHA4)
T12 sequence (whole entry): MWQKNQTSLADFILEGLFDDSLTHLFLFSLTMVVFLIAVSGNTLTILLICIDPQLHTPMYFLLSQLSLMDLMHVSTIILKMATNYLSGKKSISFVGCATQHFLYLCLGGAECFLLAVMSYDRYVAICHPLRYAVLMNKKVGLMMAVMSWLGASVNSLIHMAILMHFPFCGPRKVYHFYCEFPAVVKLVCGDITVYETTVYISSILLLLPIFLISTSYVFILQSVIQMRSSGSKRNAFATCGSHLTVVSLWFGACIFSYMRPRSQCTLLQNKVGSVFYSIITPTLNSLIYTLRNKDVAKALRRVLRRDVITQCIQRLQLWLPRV
Outline: as §1

OR2AG1 (Homo sapiens) = target: T13, OR2AG1 (Homo sapiens) (UniProt Q9H205)
T13 sequence (whole entry): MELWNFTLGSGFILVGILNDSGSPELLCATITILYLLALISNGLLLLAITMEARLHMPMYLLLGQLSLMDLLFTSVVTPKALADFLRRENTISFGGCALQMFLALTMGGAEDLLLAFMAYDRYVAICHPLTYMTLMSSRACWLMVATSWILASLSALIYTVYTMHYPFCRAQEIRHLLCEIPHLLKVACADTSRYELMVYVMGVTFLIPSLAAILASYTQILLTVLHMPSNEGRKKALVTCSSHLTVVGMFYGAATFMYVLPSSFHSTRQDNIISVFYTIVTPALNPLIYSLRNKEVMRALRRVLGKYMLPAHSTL
Outline: as §1

OR2AG2 (Homo sapiens) = target: T14, OR2AG2 (Homo sapiens) (UniProt A6NM03)
T14 sequence (whole entry): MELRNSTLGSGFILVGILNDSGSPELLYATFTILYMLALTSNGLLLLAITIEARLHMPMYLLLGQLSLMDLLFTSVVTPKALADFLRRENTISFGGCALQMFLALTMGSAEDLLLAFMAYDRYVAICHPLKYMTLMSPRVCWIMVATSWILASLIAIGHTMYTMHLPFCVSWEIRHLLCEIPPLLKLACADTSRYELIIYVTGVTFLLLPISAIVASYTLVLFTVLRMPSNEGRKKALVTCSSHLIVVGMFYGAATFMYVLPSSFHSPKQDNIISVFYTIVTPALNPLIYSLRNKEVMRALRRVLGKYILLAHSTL
Outline: as §1

OR2AK2 (Homo sapiens) = target: T15, OR2AK2 (Homo sapiens) (UniProt Q8NG84)
T15 sequence (whole entry): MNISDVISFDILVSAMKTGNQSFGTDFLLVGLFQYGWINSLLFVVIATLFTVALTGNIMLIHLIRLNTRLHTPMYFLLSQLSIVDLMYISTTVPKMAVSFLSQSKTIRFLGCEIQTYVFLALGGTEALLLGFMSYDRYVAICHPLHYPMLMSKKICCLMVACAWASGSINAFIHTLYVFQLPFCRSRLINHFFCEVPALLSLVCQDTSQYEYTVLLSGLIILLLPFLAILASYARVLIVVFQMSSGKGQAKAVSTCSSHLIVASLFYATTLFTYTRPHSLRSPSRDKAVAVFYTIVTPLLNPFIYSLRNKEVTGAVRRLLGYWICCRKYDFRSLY
Outline: as §1

OR2AP1 (Homo sapiens) = target: T16, OR2AP1 (Homo sapiens) (UniProt Q8NGE2)
T16 sequence (whole entry): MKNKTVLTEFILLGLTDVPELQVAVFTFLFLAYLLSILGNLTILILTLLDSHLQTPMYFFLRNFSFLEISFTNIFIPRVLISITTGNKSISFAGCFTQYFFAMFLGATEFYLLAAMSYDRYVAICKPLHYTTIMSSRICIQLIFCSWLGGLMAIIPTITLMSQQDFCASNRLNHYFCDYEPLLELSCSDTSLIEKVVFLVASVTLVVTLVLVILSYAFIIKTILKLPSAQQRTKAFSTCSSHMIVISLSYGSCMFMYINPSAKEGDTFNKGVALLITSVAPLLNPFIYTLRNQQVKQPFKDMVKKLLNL
Outline: as §1

OR2AT4 (Homo sapiens) = target: T17, OR2AT4 (Homo sapiens) (UniProt A6NND4)
T17 sequence (whole entry): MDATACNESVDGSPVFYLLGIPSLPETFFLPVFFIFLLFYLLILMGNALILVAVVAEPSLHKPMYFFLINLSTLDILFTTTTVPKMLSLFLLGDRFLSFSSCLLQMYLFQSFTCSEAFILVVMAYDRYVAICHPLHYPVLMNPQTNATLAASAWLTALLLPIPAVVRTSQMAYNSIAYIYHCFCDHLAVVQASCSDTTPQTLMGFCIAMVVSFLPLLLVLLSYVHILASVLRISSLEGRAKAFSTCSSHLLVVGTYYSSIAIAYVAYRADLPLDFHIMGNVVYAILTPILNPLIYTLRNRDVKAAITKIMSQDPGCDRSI
Outline: as §1

OR2B11 (Homo sapiens) = target: T18, OR2B11 (Homo sapiens) (UniProt Q5JQS5)
T18 sequence (whole entry): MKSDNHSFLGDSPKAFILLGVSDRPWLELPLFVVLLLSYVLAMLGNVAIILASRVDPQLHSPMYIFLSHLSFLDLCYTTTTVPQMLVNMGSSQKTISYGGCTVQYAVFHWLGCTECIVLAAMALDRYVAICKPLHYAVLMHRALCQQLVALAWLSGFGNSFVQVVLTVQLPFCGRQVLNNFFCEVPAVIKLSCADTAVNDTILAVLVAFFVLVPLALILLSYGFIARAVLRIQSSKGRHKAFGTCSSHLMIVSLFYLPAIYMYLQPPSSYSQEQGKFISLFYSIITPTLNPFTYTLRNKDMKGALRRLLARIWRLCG
Outline: as §1

OR2B2 (Homo sapiens) = target: T19, OR2B2 (Homo sapiens) (UniProt Q9GZK3)
T19 sequence (whole entry): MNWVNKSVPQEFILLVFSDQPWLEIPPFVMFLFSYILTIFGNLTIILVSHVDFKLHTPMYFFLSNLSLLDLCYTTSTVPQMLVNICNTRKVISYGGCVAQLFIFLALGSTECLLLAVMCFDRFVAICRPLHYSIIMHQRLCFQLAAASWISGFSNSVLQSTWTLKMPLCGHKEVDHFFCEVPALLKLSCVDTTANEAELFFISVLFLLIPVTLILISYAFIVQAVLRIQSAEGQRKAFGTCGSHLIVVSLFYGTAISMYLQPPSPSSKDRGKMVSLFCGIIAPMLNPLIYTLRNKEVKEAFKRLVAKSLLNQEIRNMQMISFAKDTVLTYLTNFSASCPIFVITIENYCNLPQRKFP
Outline: as §1

OR2AJ1 (Homo sapiens) = target: T20, OR2AJ1 (Homo sapiens) (UniProt Q8NGZ0)
T20 sequence (whole entry): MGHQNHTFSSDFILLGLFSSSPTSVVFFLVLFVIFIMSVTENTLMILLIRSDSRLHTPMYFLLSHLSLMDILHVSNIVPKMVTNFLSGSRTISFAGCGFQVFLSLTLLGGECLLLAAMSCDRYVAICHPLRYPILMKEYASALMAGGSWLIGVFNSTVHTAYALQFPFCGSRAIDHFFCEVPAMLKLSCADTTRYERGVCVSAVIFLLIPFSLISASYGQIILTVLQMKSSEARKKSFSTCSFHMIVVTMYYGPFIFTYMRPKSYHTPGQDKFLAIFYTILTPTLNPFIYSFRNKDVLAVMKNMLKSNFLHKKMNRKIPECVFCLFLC
Outline: as §1

Measured: odorant receptor agonist call

CC1=NC(C)C(C)S1 (configuration not stated)
not listed: OR2AJ1 (Homo sapiens)
inactive: all other assays above

CCCCCCC=CCCC=O
inactive: all assays above

CC1=C(O)C(=O)C(C)O1 (configuration not stated)
not listed: OR2AJ1 (Homo sapiens)
inactive: all other assays above

CCCCC(=O)C(C)=O
inactive: OR2A7 (Homo sapiens)

CCCCCCCCCCCC(=O)OCC
inactive: OR2A7 (Homo sapiens)

CC(CO)CS (configuration not stated)
not listed: OR2A1 T73A R74C S168C | OR2A2 | OR2A5 I126V A202S A255T | OR2A7
inactive: all other assays above

CCC(C)CO (configuration not stated)
inactive: OR2A7 (Homo sapiens)
